ChEMBL document CHEMBL1152543, “Novel semisynthetic derivatives of betulin and betulinic acid with cytotoxic activity” (Bioorg Med Chem, 2009)
The source made the active and inactive calls. The calls are words filed in the database; no cut-off is given here.

How the values were obtained:
Assay type in all cases: functional, cell-based
[1] = test system: Jurkat; assay: Cytotoxicity against human Jurkat cells at 20 uM after 72 hrs by XTT assay
Outline: (§1)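 XTT screen at a single concentration: cells seeded at 1×10^3–30×10^3 cells/well depending on cell type, exposed to 20 μM for 72 h at 37 °C, 5% CO2, then read by XTT. Triplicate wells, three independent repeats; output is % proliferation relative to control.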

[2] = test system: Jurkat; assay: Cytotoxicity against human Jurkat cells after 72 hrs by XTT assay
Outline: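 Jurkat cells (RPMI 1640, 10% FBS, 2 mM glutamine) in exponential growth plated at 5.5×10^3 cells/well and treated in triplicate with a concentration range or DMSO vehicle for 72 h. XTT labeling mix added, 4 h, absorbance at 450 nm. IC50 vs untreated by non-linear regression; mean ± SD of ≥3 experiments.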

[3] = test system: MIA PaCa-2; assay: Cytotoxicity against human MIAPaCa2 cells at 20 uM after 72 hrs by MTT assay
Outline: (§2)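 Single-concentration screen: compound at 20 μM applied to cells plated at 1×10^3–30×10^3 cells/well (density set by cell type), 72 h at 37 °C, 5% CO2. Viability read by MTT, triplicate wells, experiment repeated three times; result given as % proliferation versus control.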

[4] = test system: HepG2; assay: Cytotoxicity against human HepG2 cells at 20 uM after 72 hrs by MTT assay; outline: as §2
[5] = test system: MCF7; assay: Cytotoxicity against human MCF7 cells at 20 uM after 72 hrs by MTT assay; outline: as §2
[6] = test system: A-375; assay: Cytotoxicity against human A375 cells at 20 uM after 72 hrs by MTT assay; outline: as §2
[7] = test system: HeLa; assay: Cytotoxicity against human HeLa cells after 72 hrs by MTT assay
Outline: (§3)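 MTT dose–response: exponentially growing HeLa (1×10^3 cells/well) or HepG2 (8×10^3 cells/well, DMEM + 10% FBS, 1 mM pyruvate) seeded, left 24 h, then given a compound range in DMSO (final <0.1%) for 72 h. MTT 0.5 mg/ml for 1 h, formazan dissolved in DMSO, read at 550 nm. IC50 vs untreated by non-linear regression, mean ± SD of at least three experiments.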

[8] = test system: SH-SY5Y; assay: Cytotoxicity against human SH-SY5Y cells at 20 uM after 72 hrs by XTT assay; outline: as §1
[9] = test system: HeLa; assay: Cytotoxicity against human HeLa cells at 20 uM after 72 hrs by MTT assay; outline: as §2
[10] = test system: HT-29; assay: Cytotoxicity against human HT-29 cells at 20 uM after 72 hrs by MTT assay; outline: as §2
[11] = test system: HepG2; assay: Cytotoxicity against human HepG2 cells after 72 hrs by MTT assay; conditions: HepG2, 72 h; outline: as §3

SMILES	Activity [1]	IC50 [2]	Activity [3]	Activity [4]	Activity [5]	Activity [6]	IC50 [7]	Activity [8]	Activity [9]	Activity [10]	IC50 [11]
C=C(C)[C@@H]1CC[C@]2(COC(=O)n3ccnc3)CC[C@]3(C)[C@H](CC[C@@H]4[C@@]5(C)CC[C@H](O)C(C)(C)[C@@H]5CC[C@]43C)[C@@H]12	Active	16.3 µM	Active	Active	Active	Active	7.6 µM	Active	Active	Active	4.2 µM
C=C(C)[C@@H]1CC[C@]2(C(=O)n3ccnc3)CC[C@]3(C)[C@H](CC[C@@H]4[C@@]5(C)C=C(OC(=O)n6ccnc6)C(=O)C(C)(C)[C@@H]5CC[C@]43C)[C@@H]12	–	8.1 µM	–	–	–	–	3.9 µM	–	–	–	4 µM
C=C(C)[C@@H]1CC[C@]2(C(=O)n3ccnc3)CC[C@]3(C)[C@H](CC[C@@H]4[C@@]5(C)C=CC(=O)C(C)(C)[C@@H]5CC[C@]43C)[C@@H]12	–	2.3 µM	–	–	–	–	3 µM	–	–	–	1.7 µM
C=C(C)[C@@H]1CC[C@]2(CO)CC[C@]3(C)[C@H](CC[C@@H]4[C@@]5(C)CC[C@H](OC(=O)n6ccnc6)C(C)(C)[C@@H]5CC[C@]43C)[C@@H]12	–	11.1 µM	–	–	–	–	3 µM	–	–	–	2 µM
C=C(COC)[C@@H]1CC[C@]2(COC(=O)n3ccnc3)CC[C@]3(C)[C@H](CC[C@@H]4[C@@]5(C)CC[C@H](O)C(C)(C)[C@@H]5CC[C@]43C)[C@@H]12	Active	12.2 µM	Active	Active	Active	Active	9.8 µM	Active	Active	Active	8.3 µM
C=C(COC)[C@@H]1CC[C@]2(COC(=O)n3ccnc3)CC[C@]3(C)[C@H](CC[C@@H]4[C@@]5(C)CC[C@H](OC(=O)n6ccnc6)C(C)(C)[C@@H]5CC[C@]43C)[C@@H]12	–	16.2 µM	–	–	–	–	> 30 µM	–	–	–	19.6 µM
C=C(C)[C@@H]1CC[C@]2(C(=O)OC)CC[C@]3(C)[C@H](CC[C@@H]4[C@@]5(C)CC[C@H](OC(=O)n6ccnc6)C(C)(C)[C@@H]5CC[C@]43C)[C@@H]12	–	9.9 µM	–	–	–	–	8.2 µM	–	–	–	4.3 µM
C[C@@H](C=O)[C@@H]1CC[C@]2(COC(=O)n3ccnc3)CC[C@]3(C)[C@H](CC[C@@H]4[C@@]5(C)CC[C@H](O)C(C)(C)[C@@H]5CC[C@]43C)[C@@H]12	Active	13.7 µM	Active	Active	Active	Active	11.1 µM	Active	Active	Active	11.5 µM
C=C(C)[C@@H]1CC[C@]2(C(=O)n3ccnc3)CC[C@]3(C)[C@H](CC[C@@H]4[C@@]5(C)CCC(=O)C(C)(C)[C@@H]5CC[C@]43C)[C@@H]12	–	1.4 µM	–	–	–	–	2 µM	–	–	–	0.8 µM
C=C(C)[C@@H]1CC[C@]2(COC(=O)n3ccnc3)CC[C@]3(C)[C@H](CC[C@@H]4[C@@]5(C)CC[C@H](OC(C)=O)C(C)(C)[C@@H]5CC[C@]43C)[C@@H]12	–	> 30 µM	–	–	–	–	> 30 µM	–	–	–	> 30 µM
C=C(C)[C@@H]1CC[C@]2(C(=O)O)CC[C@]3(C)[C@H](CC[C@@H]4[C@@]5(C)CC[C@H](OC(=O)n6ccnc6)C(C)(C)[C@@H]5CC[C@]43C)[C@@H]12	Active	5.2 µM	Active	Active	Active	Active	5.1 µM	Active	Active	Active	6.2 µM
C[C@@H](C=O)[C@@H]1CC[C@]2(COC(=O)n3ccnc3)CC[C@]3(C)[C@H](CC[C@@H]4[C@@]5(C)CC[C@H](OC(=O)n6ccnc6)C(C)(C)[C@@H]5CC[C@]43C)[C@@H]12	–	20.2 µM	–	–	–	–	19.2 µM	–	–	–	26.1 µM
C=C(C)[C@@H]1CC[C@]2(C(=O)O)CC[C@]3(C)[C@H](CC[C@@H]4[C@@]5(C)CC[C@H](O)C(C)(C)[C@@H]5CC[C@]43C)[C@@H]12 [BETULINIC ACID]	Active	26.9 µM	Active	Active	Active	Active	26 µM	Active	Active	Active	36.4 µM
C=C(C)[C@@H]1CC[C@]2(C(=O)n3ccnc3)CC[C@]3(C)[C@H](CC[C@@H]4[C@@]5(C)C=C(O)C(=O)C(C)(C)[C@@H]5CC[C@]43C)[C@@H]12	Active	7 µM	Active	Active	Active	Active	4.6 µM	Active	Active	Active	6.5 µM
C=C(C)[C@@H]1CC[C@]2(COC(=O)n3ccnc3)CC[C@]3(C)[C@H](CC[C@@H]4[C@@]5(C)CC[C@H](OC(=O)n6ccnc6)C(C)(C)[C@@H]5CC[C@]43C)[C@@H]12	–	> 30 µM	–	–	–	–	> 30 µM	–	–	–	> 30 µM
C=C(C)[C@@H]1CC[C@]2(COC(C)=O)CC[C@]3(C)[C@H](CC[C@@H]4[C@@]5(C)CC[C@H](OC(=O)n6ccnc6)C(C)(C)[C@@H]5CC[C@]43C)[C@@H]12	–	> 30 µM	–	–	–	–	> 30 µM	–	–	–	> 30 µM
C=C(C)[C@@H]1CC[C@]2(C(=O)n3ccnc3)CC[C@]3(C)[C@H](CC[C@@H]4[C@@]5(C)CC[C@H](OC(=O)n6ccnc6)C(C)(C)[C@@H]5CC[C@]43C)[C@@H]12	–	6 µM	–	–	–	–	8.2 µM	–	–	–	2.9 µM
